Most compounds without a hit are left out; they make up all but 2% or so of the library.
dFosB act-1: enhances mouse delta FosB homodimer DNA binding; actives 0.99% (n = 340,000); activation, % at 25 µM; purified delta FosB, TAMRA-CDK5 oligo fluorescence polarization; percent of positive-control signal above neutral wells; AID 493131; P13346;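 active means mean activation above about 17%, with every replicate also reaching it, limit read from the data, passing the limit was not always enough; inconclusive means only one of the two conditions met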
Target sequence (P13346 whole entry, looked up): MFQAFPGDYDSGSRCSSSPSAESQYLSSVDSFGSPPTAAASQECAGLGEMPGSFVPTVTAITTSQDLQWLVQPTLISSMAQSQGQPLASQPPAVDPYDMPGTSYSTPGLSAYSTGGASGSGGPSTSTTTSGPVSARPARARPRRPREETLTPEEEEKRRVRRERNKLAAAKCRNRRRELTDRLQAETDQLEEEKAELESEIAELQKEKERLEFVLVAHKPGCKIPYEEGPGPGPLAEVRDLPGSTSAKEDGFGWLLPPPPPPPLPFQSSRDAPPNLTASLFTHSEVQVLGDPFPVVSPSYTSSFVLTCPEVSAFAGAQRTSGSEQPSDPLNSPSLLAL
CAL PDZ FP-1: blocks peptide binding to human CAL PDZ domain; AID 504414; inhibition, % at 20 µM; Q9HD26; purified CAL PDZ, TMR-peptide fluorescence polarization, 1 h; actives 0.02% (n = 330,000);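 active means highest replicate inhibition of at least 40%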;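 further: plate controls were DMSO neutral control wells for no effect and unlabeled competitor peptide control wells for full effect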
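System: tagged CAL PDZ domain. Schedule: 1 h room-temperature incubation prior to read. Signal: fluorescence polarization (mP). Measure: percent inhibition from loss of millipolarization.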
PKA-R2B activ: activators of human PKA-R2B complex; AID 504700; PKA-R2B holoenzyme dissociation, Cy5-IP20 fluorescence polarization; R2B truncated from residue 108, S112A mutant; 0% DMSO only, 100% 113 µM cGMP; activation, % at 11.4 µM; P22694+P31323; actives 0.079% (n = 340,000);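 active means activation above a cutoff set at the mean over all compounds plus 3 SD, cut at about 18% in these data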;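 further: higher means more holoenzyme dissociation and a rise in polarization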
CAL PDZ FP-2: inhibitors of human CAL PDZ peptide binding; inhibition, % at 24.9 µM; purified CAL PDZ, TMR-peptide fluorescence polarization, 1 h; actives 0.92% (n = 300,000); AID 602252;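 active means mean inhibition of at least 30% with at least half of replicates also reaching 30%; inconclusive means no clear call, values can overlap the other calls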;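 further: 0% = DMSO neutral control and 100% = excess unlabeled competitor peptide PRC23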
NTR1 ag: NTR1 (human) agonism; actives 0.17% (n = 330,000); NTR1-U2OS beta-arrestin-GFP spot imaging, agonist mode; activation, % at 20 µM; AID 493036; P30989;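 active means activation at or above 40% of the spot to cytoplasm intensity ratio, with at least 20 cells analyzed; inconclusive means wells under 20 cells, flagged as cytotoxic or low count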;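 further: 0% = DMSO without peptide and 100% = 100 nM NTR1 peptide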
PKA-R1A activ: activates the PKA-R1A holoenzyme complex; PKA-R1A dissociation, Cy5-IP20 fluorescence polarization; scaled: DMSO 0%, 113 µM cGMP 100%; activation, % at 11.4 µM; actives 0.083% (n = 340,000);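 active means percent activation above the mean of all tested compounds plus 3 SD, cut at about 19% in these data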;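 further: higher means more PKAc released from R1A so a rise in polarization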
dFosB act-2: activators of mouse delta FosB homodimer DNA binding; activation, % at 24.9 µM; shares compounds with dFosB act-1; purified delta FosB, TAMRA-CDK5 oligo fluorescence polarization; normalised: neutral wells 0, positive control 100; 2,400 tested, under 10 active;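 active means highest replicate activation at or above 34% and every replicate reaching that threshold; inconclusive means meets only one of the two criteria; inactive means meets neither criterion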;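 further: higher polarization means more probe DNA bound by delta FosB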
* = called active by the depositor; ? = inconclusive; / = no result given.

SMILES | dFosB act-1 | CAL PDZ FP-1 | PKA-R2B activ | CAL PDZ FP-2 | NTR1 ag | PKA-R1A activ | dFosB act-2
CN(C)CC(CCC(CN(C)C)C(=O)c1ccccc1)C(=O)c1ccccc1 (centres undefined) | 8 | 1 | 0 | -3 | / | -2 | /
CC(=O)Nc1ccc(NC(=O)c2ccc(NS(=O)(=O)c3cc(C(C)(C)C)cc(C)c3C)cc2)cc1 | 54* | 0 | -5 | -3 | 3 | 1 | 9
O=C(NNC(=O)C1CC=CCC1)c1ccccc1O (centres undefined) | 0 | -1 | 1 | 0 | 0 | 6 | /
CCOc1ccc2nc(NC3=NC(C)(C)C=C(C)N3)nc(C)c2c1 | 23* | -3 | -4 | 6 | -3 | -7 | 5
Nc1nc(SCC(=O)NCc2ccc(F)cc2)[nH]c(=O)c1NC(=O)c1ccc(Cl)cc1 | 33* | -3 | 0 | -3 | 0 | -3 | 5
O=C(NCc1ccc2c(c1)OCO2)c1nnc(Cc2ccc(Cl)cc2)o1 | 27* | 0 | 7 | -3 | -2 | -3 | 3
O=C(Nc1ccc(-c2nc3cccnc3s2)cc1)c1ccc(Br)o1 | 35* | -2 | 4 | 6 | 8 | 11 | -7
O=C(CSc1nc2ccccc2c(=O)n1Cc1ccc(F)cc1)NCc1cccs1 | 35* | -2 | 3 | -2 | 6 | -13 | -2
O=C(Nc1ccc(Cl)cc1)Nc1nnc(CSCc2ccc(Cl)cc2)s1 | 19* | -2 | -7 | -4 | -2 | -7 | 0
COc1ccc(Nc2nc(Nc3ccc(OC)cc3)nc(SC3=NCCS3)n2)cc1 | 37* | 0 | 3 | -5 | 0 | -14 | 4
COc1cc2[nH]c(=O)n(Cc3ccc(C(=O)NCCCN4CCN(C)CC4)cc3)c(=O)c2cc1OC | 32* | -2 | 11 | -7 | -3 | 2 | -1
CCC(C)(C)n1nnnc1C(c1ccc(C)cc1)N1CCN(C(=O)c2ccco2)CC1 (centres undefined) | -14 | -1 | -8 | / | -1 | -5 | /
Cc1ccc(S(=O)(=O)N2CCN(C(=O)C(Cc3ccccc3)NC(=O)c3ccccc3)CC2)cc1 (centres undefined) | 23* | 0 | 1 | -3 | 2 | 0 | 3
Cc1cc(C)cc(N(CCC#N)C(=O)COC(=O)c2ccc(OCc3c(C)noc3C)cc2)c1 | -2 | -3 | -14 | -3 | 2 | -4 | /
O=C(NCc1ccccc1Cl)C1CCC(CNc2nc(=S)[nH]c3ccccc23)CC1 (centres undefined) | 71* | -3 | -9 | -4 | 28 | -6 | 1
CN(C(=O)COC(=O)c1c2c(nc3ccccc13)/C(=C/c1cccc([N+](=O)[O-])c1)CCC2)C1CCS(=O)(=O)C1 (centres undefined) | 17* | -3 | 3 | -1 | 2 | 1 | -2
COC(=O)c1cccc(NC(=O)CSc2nnc(C3CC3)n2C)c1 | 3 | -3 | 2 | -1 | 0 | -2 | /
CCOc1ccc(NS(=O)(=O)c2ccc(C(=O)NCC(c3ccc(OC)cc3)N3CCCC3)cc2)cc1 (centres undefined) | 24* | -4 | 10 | -4 | 1 | 13 | 6
COc1ccc(NC(=O)Cn2nnc(C(=O)NCc3cccs3)c2N)cc1 | 14 | -3 | -8 | 0 | -2 | 5 | /
C/C(CC(=O)Nc1ccc(Br)cc1)=N\NC(=O)Cc1csc(N)n1 | 7 | -1 | -3 | 1 | / | -1 | /
O=C(CCCCn1c(=S)[nH]c2ccsc2c1=O)NCc1ccc2c(c1)OCO2 | 125* | -2 | 1 | -4 | 0 | -1 | 1
CCN(CC)CCNC(=O)c1ccc(NC(=O)/C=C/c2cc(OC)c(OC)c(OC)c2)cc1 | 52* | -9 | -5 | -18 | 1 | 1 | -1
Cc1ccccc1NC(=O)Cc1nnc(NC(=O)Nc2ccccc2F)s1 | 52* | 0 | -3 | 15 | -1 | -2 | -10
CCN(CC(=O)Nc1ccc(Br)cc1)C(=O)Cc1cccc(F)c1 | -9 | -2 | 0 | -19 | 2 | 6 | /
Cc1ccc(S(=O)(=O)NNC(=O)Nc2cccc(C)c2C)c(C)c1 | 0 | -2 | -6 | 0 | 0 | -13 | /
SMILES | dFosB act-1 | CAL PDZ FP-1 | PKA-R2B activ | CAL PDZ FP-2 | NTR1 ag | PKA-R1A activ | dFosB act-2
C=CCOC(=O)Cn1cnc2c(sc3nc(C)cc(C)c32)c1=O | -12 | -1 | -3 | 1 | 0 | 5 | /
CC(C)CSc1ncnc2c1oc1nc3c(cc12)COC(C)(C)C3 | -10 | -3 | -10 | / | 5 | 1 | /
Nc1nc2ccccc2n1CCOc1ccc(F)cc1 | 5 | 0 | 9 | -2 | 1 | 0 | /
CC(=O)Nc1ccc(Nc2cc(C)nc3c(-c4ccc(Cl)cc4)cnn23)cc1 | 18* | -1 | -11 | 1 | 25 | 1 | -7
O=C1CCCc2c1[nH]c1ccccc21 | -5 | / | 4 | -3 | 2 | 0 | /
CC(C)(C)c1ccc(C(=O)Nc2ccc(N3CCOCC3)cc2)cc1 | -9 | -3 | 9 | -1 | 3 | -4 | /
O=S(=O)(Nc1ccc2c(c1)nc1n2CCN(Cc2ccccc2)C1)c1ccc(Cl)cc1 | 23* | -4 | -7 | -7 | 8 | 10 | -9
Cc1ccc(CNS(=O)(=O)c2ccc3c(c2)n(C)c(=O)n3C)cc1 | 0 | -1 | 2 | -1 | 0 | -11 | /
O=C(Nc1nccs1)c1cc2c(s1)-c1ccccc1OC2 | 37* | -2 | -2 | -3 | 0 | 8 | 3
COc1cccc(C(=O)N=c2sc3cc(S(C)(=O)=O)ccc3n2C)c1 | 27* | -2 | / | 6 | 0 | / | 2
COc1cc2c3nnc(-c4ccccc4)c-3cn(Cc3ccc(F)cc3)c2cc1OC | 22* | 0 | -9 | -7 | 12 | -9 | 1
O=C(Cn1cnc2ccccc2c1=O)Nc1nnc(C2CC2)s1 | 8 | -1 | -6 | 17 | 0 | 12 | /
Cc1ccc(C(=O)NC(=S)Nc2ccc3[nH]c(=O)[nH]c3c2)c(C)c1 | 28* | -3 | 1 | / | -1 | 1 | 7
O=c1cc(OCc2ccccc2)cc[nH]1 | 4 | 0 | -8 | -4 | 0 | -1 | /
CCOC(=O)N1CCC(N2C(=O)c3ccc(C(=O)Nc4ccc(OC)cc4)cc3C2=O)CC1 | 30* | -2 | -5 | -2 | 2 | -4 | -3
CCCn1c(N)c(C(=O)CSc2nc3ncc(Cl)cc3[nH]2)c(=O)n(C)c1=O | 28* | -1 | 9 | -6 | -1 | 1 | 5

Source: PubChem BioAssay
